Test results as given in ChEMBL document CHEMBL1125265, “FTIR spectral study of intramolecular hydrogen bonding in thromboxane A2 receptor antagonist S-145 and related compounds. 3. Conformation and activity of S-145 analogues” (J Med Chem, 1991).

Tests used:
Type in all cases: functional
Oryctolagus cuniculus [1] = species: Oryctolagus cuniculus; assay: In vitro inhibitory concentration measured against U-46,619 (1 uM) induced aggregation of washed platelets (WP) in rabbit; N-Negative
Rattus norvegicus [2] = species: Rattus norvegicus; assay: In vitro inhibitory concentration measured against U-46,619 (30 nM) induced contraction for rat aorta
Rattus norvegicus [3] = species: Rattus norvegicus; assay: In vitro inhibitory concentration measured against collagen ([…]) induced aggregation of washed platelets (WP) in rat
Summary of the method: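 Rat washed platelets; aggregation triggered with collagen at 4 µg/mL; inhibitory concentration reported as IC50, following a procedure from earlier work.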

Oryctolagus cuniculus [4] = species: Oryctolagus cuniculus; assay: In vitro inhibitory concentration measured against U-46,619 (1 uM) induced aggregation of washed platelets (WP) in rabbit

Row | SMILES | IC50 (Oryctolagus cuniculus [1]) | IC50 (Rattus norvegicus [2]) [µM] | IC50 (Rattus norvegicus [3]) [µM] | IC50 (Oryctolagus cuniculus [4]) [µM]
1 | CCCCCCC(O)CCCCCCCCCCC(=O)O (configuration not stated) | Negative |  |  | 
2 | O=C(O)CCCCCNS(=O)(=O)c1ccccc1 | Negative | > 140 | > 14.5 | 
3 | O=C(O)CCCCCCCCCCNS(=O)(=O)c1ccccc1 |  | 4.6 | 4.35 | 10
4 | O=C(O)CCCCCCCCNS(=O)(=O)c1ccccc1 |  | 1.6 | 0.41 | 0.4
5 | O=C(O)CCCCCCCCCCCO | Negative |  |  | 
6 | O=C(O)CCCCCCNS(=O)(=O)c1ccccc1 |  | 55.3 | 11.6 | > 10
7 | O=C(O)CCCCNS(=O)(=O)c1ccccc1 | Negative | > 140 | > 14.5 | 
8 | O=C(O)CCC/C=C\C[C@@H]1C(NS(=O)(=O)c2ccccc2)C2CC[C@@H]1C2 (some centres not stated) |  | 0.0014 | 0.0029 | 0.006
9 | O=C(O)CCCNS(=O)(=O)c1ccccc1 | Negative | > 140 | > 14.5 | 
10 | O=C(O)CCCCCCCCCCCNS(=O)(=O)c1ccccc1 |  | 6.4 | 3.48 | > 10
11 | O=C(O)CCC/C=C\CCCNS(=O)(=O)c1ccccc1 |  |  | 0.041 | 0.048
12 | O=C(O)CCCCCCCNS(=O)(=O)c1ccccc1 |  | 2.8 | 0.29 | 0.7
13 | O=C(O)COc1ccc(CCNS(=O)(=O)c2ccccc2)cc1 [SULOTROBAN] |  |  |  | 0.3
